Data set [1] in a line: folding enthalpy; higher = less favourable; fluorescence melt of hairpins on a sequencing array, two-state fit. The conditions noted are these: sodium 0.088 M. In outline:
(§1)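 On a sequenced MiSeq flow cell, library hairpins with annealed Cy3 and quencher oligos were imaged for Cy3 fluorescence in 2.5 °C steps up to 60 °C, in 50 mM Na-HEPES pH 8.0, 25 mM NaCl. Normalisation used pre-quench Cy3 and control constructs. Bootstrapped two-state fits gave melting temperature and folding enthalpy, combined by inverse variance across four replicates and with fitted temperatures raised by 9.35 °C to match UV melts.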

Data set [2] can be described thus: melting temperature; fluorescence melt of hairpins on a sequencing array, two-state fit, raised by 9.35 °C to match UV melts. As to conditions: sodium 0.088 M. In outline:
as §1

GCCCTGCGAAAGCACAGC ((..(((....)))..)): the folding enthalpy in data set [1] was -8.54 kcal/mol. Also, in data set [2], the Tm was 27.4 °C.
For GGCCACGAAAGTGTGCC ((((((....))).))) the same measures were -25.9 kcal/mol and 64 °C.
For GATCCATTGTGGATC ((((((...)))))) the same measures were -38.8 kcal/mol and 51.7 °C.
For GGTGGGGGAAACCCTACC (((.(((....))).))) the same measures were -27.1 kcal/mol and 52.7 °C.
Turning to GCCGGTGGAAACACCGAC (.(((((....))))).), the folding enthalpy in data set [1] is -12.4 kcal/mol. Also, the Tm in data set [2] was determined as 55.3 °C.
Regarding GATCGATTTTTCGATC ((((((....)))))), in data set [1], the folding enthalpy was -44.3 kcal/mol. Further, in data set [2], the Tm worked out at 54.7 °C.
On the same counts, the results for GTCATCGAAAGATGGGAC ((((((....)))..))) are -14.4 kcal/mol and 34.1 °C.
For GATCGTCCTCACGATC ((((((....)))))), in data set [1], the folding enthalpy was -42.9 kcal/mol. Moreover, the Tm in data set [2] was determined as 53.5 °C.
On the same counts, the results for GTACTGGGAAACCAGCAC ((.((((....)))).)) are -20.4 kcal/mol and 42.3 °C.
Turning to GATCCCTAGTGGGATC ((((((....)))))), the folding enthalpy in data set [1] is -38.7 kcal/mol. Further, in data set [2], the Tm was found to be 57 °C.
On the same counts, the results for GCGTAAGGAAACTTGTGC ((..(((....)))..)) are -10.8 kcal/mol and 29.7 °C.
On the same counts, the results for GCTTTGCGAAAGCGATGC ((.(.((....)).).)) are -19.2 kcal/mol and 46.5 °C.
For GGCCGCGAAAGCGTAGCC ((((((....)))..))) the same measures were -22.5 kcal/mol and 61 °C.
Turning to GCTAGGCGAAAGCAAAGC (((..((....))..))), the folding enthalpy in data set [1] is -19.2 kcal/mol. For the same sequence, the Tm in data set [2] worked out at 44.3 °C.
On the same counts, the results for CGAGCGGAAACGCCATCG ((((((....)))..))) are -12.5 kcal/mol and 31.9 °C.
Turning to GAATTGCGAAAGCAGTTC (((.(((....))).))), the folding enthalpy in data set [1] is -30.3 kcal/mol. In addition, the Tm in data set [2] worked out at 51.5 °C.
For the sequence GCGCTGCGAAAGCGCCGC (((..((....))..))), in data set [1], the folding enthalpy is -9.61 kcal/mol. The Tm in data set [2] amounted to 61.6 °C.
Consider GCCCAGCGAAAGCTGGC (((.(((....)))))), for which the folding enthalpy in data set [1] is -9.03 kcal/mol. Moreover, the Tm in data set [2] was found to be 61 °C.
As for GAAAGCGGAAACGCTTCC (.(((((....))))).), in data set [1], the folding enthalpy was -12.3 kcal/mol. In addition, the Tm in data set [2] is 41.4 °C.
For the sequence GACCCCGAAAGGGACGTC ((((((....)))..))), in data set [1], the folding enthalpy was -17 kcal/mol. Also, the Tm in data set [2] came to 40.4 °C.
On to GGACTCGAAAGAGGGTCC ((((((....)))..))), for which the folding enthalpy in data set [1] is -21 kcal/mol. The Tm in data set [2] came to 43.9 °C.
On the same counts, the results for GGTCCACGAAAGTGACC (((.(((....)))))) are -24.4 kcal/mol and 52.5 °C.
On the same counts, the results for CGCGGACCAATCCGCG ((((((....)))))) are -39.2 kcal/mol and 62.2 °C.
For GGCATAGCGAAAGCTGCC (((..(((....)))))) the same measures were -31.4 kcal/mol and 59.2 °C.
As to GCCGAGCGAAAGCACAGC ((.(.((....)).).)), in data set [1], the folding enthalpy is -15.1 kcal/mol. The Tm in data set [2] stood at 40.1 °C.
For GGGGGTGGAAACACCTCC ((.((((....)))).)) the same measures were -29.1 kcal/mol and 54.9 °C.
For GATAAAACGAAAGTTATC (((..(((....)))))) the same measures were -9.65 kcal/mol and 22.7 °C.
In the case of GCCCTAGAAATAGGGC ((((((....)))))), in data set [1], the folding enthalpy was -37.2 kcal/mol. Moreover, the Tm in data set [2] worked out at 59.1 °C.
For GTACAGCGAAAGCTATAC (((.(((....))).))) the same measures were -18 kcal/mol and 36.9 °C.
Take GCGTATACACGC ((((....)))): the folding enthalpy in data set [1] is -22.8 kcal/mol. The Tm in data set [2] was found to be 53.6 °C.
For GATGGCGAAAGCCTATC ((((((....))).))) the same measures were -12.7 kcal/mol and 44.3 °C.
For the sequence GAGTACGAAAGTACGCTC ((((((....)))..))), the folding enthalpy in data set [1] was -16.3 kcal/mol. In addition, the Tm in data set [2] stood at 53.9 °C.
Consider GGCCAAGGAAACCTGGCC (((((.(....).))))), for which the folding enthalpy in data set [1] is -42.3 kcal/mol. Also, the Tm in data set [2] turned out to be 57.3 °C.
On the same counts, the results for GTTGGCGAAAGCCCAAAC ((((((....)))..))) are -7.1 kcal/mol and 24.8 °C.
For GCGTAATGACGC ((((....)))) the same measures were -23.2 kcal/mol and 51.5 °C.
As for GCCCTCCCGAAAGGGGGC (((..(((....)))))), the folding enthalpy in data set [1] is -16.1 kcal/mol. In data set [2], the Tm worked out at 58 °C.
As to GTTCTACGAAAGTATAAC (((.(((....))).))), the folding enthalpy in data set [1] was -24 kcal/mol. In data set [2], the Tm is 34.5 °C.
On the same counts, the results for GCAGTGCGAAAGCATAGC ((..(((....)))..)) are -15.8 kcal/mol and 55.4 °C.
For GATCGTGCAAACGATC ((((((....)))))) the same measures were -33 kcal/mol and 66.9 °C.
Regarding CGGTACGGAAACGTTCCG (((.(((....))).))), in data set [1], the folding enthalpy was -32.4 kcal/mol. The Tm in data set [2] came to 49.8 °C.
GTCCGGAAACGGAC (((((....))))): the folding enthalpy in data set [1] is -28.2 kcal/mol. Further, in data set [2], the Tm is 67.4 °C.
On to GATCCTCCTTAGGATC ((((((....)))))), for which the folding enthalpy in data set [1] is -36.8 kcal/mol. Further, the Tm in data set [2] is 50.9 °C.
On the same counts, the results for GATCCGGAGCGGATC ((((((...)))))) are -33.3 kcal/mol and 56.1 °C.
For GATCGTCTATACGATC ((((((....)))))) the same measures were -38.9 kcal/mol and 54.8 °C.
On the same counts, the results for GATCCTCGCGAGGATC ((((((....)))))) are -43.4 kcal/mol and 60.4 °C.
Turning to GGGCAGGGAAACCCGCCC ((((.((....)).)))), the folding enthalpy in data set [1] is -38.2 kcal/mol. Moreover, the Tm in data set [2] worked out at 60 °C.
For GCGTACCGAAAGGTTCGC (((.(((....))).))) the same measures were -50.5 kcal/mol and 63 °C.
Turning to GGCTATGGAAACATGGCC (((.(((....))).))), the folding enthalpy in data set [1] is -53.7 kcal/mol. Moreover, the Tm in data set [2] was 53.2 °C.
On the same counts, the results for GTTACGAAAGTAAC (((((....))))) are -30 kcal/mol and 54.7 °C.
For GAAGACCGAAAGGTTTTC (((.(((....))).))) the same measures were -27.4 kcal/mol and 47.9 °C.
On to GGATCACGAAAGTGTCC (((.(((....)))))), for which the folding enthalpy in data set [1] was -25.4 kcal/mol. In addition, in data set [2], the Tm amounted to 49.8 °C.
For GTGGTTGGAAACAACTAC ((.((((....)))).)) the same measures were -24.8 kcal/mol and 47.8 °C.
With GCGCCCGAAAGGGGCCGC ((((((....)))..))), the folding enthalpy in data set [1] is -16.4 kcal/mol. Further, the Tm in data set [2] came out at 61.4 °C.
On the same counts, the results for GCCAGGTCGAAAGACGGC (((..(((....)))))) are -34.7 kcal/mol and 53.4 °C.
For GACTACGAAAGTAACGTC ((((((....)))..))), the folding enthalpy in data set [1] was -16 kcal/mol. The Tm in data set [2] worked out at 31.8 °C.
On the same counts, the results for GCAGGCGAAAGCCTATGC ((((((....)))..))) are -13.9 kcal/mol and 47.6 °C.
On the same counts, the results for GTCATCGAAAGATAGGAC ((((((....)))..))) are -15.7 kcal/mol and 30.9 °C.
On the same counts, the results for GAACGCGAAAGCGCGTTC ((((((....)))..))) are -25.5 kcal/mol and 63.1 °C.
Take GGCTTGGAAACAAGCC ((((((....)))))): the folding enthalpy in data set [1] was -31.2 kcal/mol. Also, the Tm in data set [2] was determined as 66.6 °C.
Take GAACCGGGAAACTGGTTC (((((.(....).))))): the folding enthalpy in data set [1] was -41.7 kcal/mol. Besides, the Tm in data set [2] was 51.4 °C.
With GAGTGCGCGAAAGCGCTC (((..(((....)))))), in data set [1], the folding enthalpy was -5.97 kcal/mol. Besides, in data set [2], the Tm came to 32 °C.
Consider GGCGAGGGAAACCTCACC ((.((((....)))).)), for which the folding enthalpy in data set [1] is -31.7 kcal/mol. In data set [2], the Tm came out at 48.5 °C.
For GGTGGCCGAAAGGCTACC (((.(((....))).))) the same measures were -29.6 kcal/mol and 67.3 °C.
As to GTTGCCGAAAGGCCCAAC ((((((....)))..))), the folding enthalpy in data set [1] is -6.79 kcal/mol. In addition, the Tm in data set [2] stood at 29.4 °C.
Take GCTCGGCGAAAGCCATGC ((..(((....)))..)): the folding enthalpy in data set [1] was -10.7 kcal/mol. In addition, the Tm in data set [2] stood at 49.8 °C.
Turning to GGGTACGCGAAAGCGCCC (((..(((....)))))), the folding enthalpy in data set [1] is -16.3 kcal/mol. Besides, in data set [2], the Tm came to 47.2 °C.
On the same counts, the results for CGATTACGGAAACGTTCG (((..(((....)))))) are -21.5 kcal/mol and 38.5 °C.
On to GTGCCGGGAAACTGGCAC (((((.(....).))))), for which the folding enthalpy in data set [1] is -37 kcal/mol. Moreover, in data set [2], the Tm was found to be 66 °C.
For GGCATCGAAAGATACGCC ((((((....)))..))) the same measures were -24.3 kcal/mol and 42.3 °C.
For GGTCCTGGAAACAGGACC (((((((....))))))), the folding enthalpy in data set [1] was -30.9 kcal/mol. The Tm in data set [2] was found to be 69.3 °C.
On the same counts, the results for CGGCCGGAAACGGTACCG ((((((....)))..))) are -18.4 kcal/mol and 43.1 °C.
For GATCAAAGCCTTGATC ((((((....)))))) the same measures were -28.4 kcal/mol and 44.1 °C.
On the same counts, the results for GATCTTCGTAAGATC ((((((...)))))) are -30.9 kcal/mol and 45.2 °C.
Turning to GGCGTGGGAAACCACGTC (.(((((....))))).), the folding enthalpy in data set [1] is -21.1 kcal/mol. In data set [2], the Tm is 62.3 °C.
